Laboratory results published in ChEMBL document CHEMBL1140304, “Design and synthesis of potent inhibitors of plasmepsin I and II: X-ray crystal structure of inhibitor in complex with plasmepsin II” (J Med Chem, 2005).

Assays:
Cathepsin D = Cathepsin D (Homo sapiens, UniProt P07339); assay: Inhibitory concentration against the human Cathepsin D
In short: (§1)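 Fluorogenic assay in 100 mM sodium acetate (pH 4.5), 10% glycerol and 0.01% Tween 20, with 3 µM DABCYL/EDANS peptide substrate. Enzymes: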

Plasmepsin I = Plasmepsin I (Plasmodium falciparum, UniProt P39898); assay: Inhibitory concentration against the plasmepsin-1 of Plasmodium falciparum; in short: as §1
Chain of Plasmepsin I (P39898 whole entry): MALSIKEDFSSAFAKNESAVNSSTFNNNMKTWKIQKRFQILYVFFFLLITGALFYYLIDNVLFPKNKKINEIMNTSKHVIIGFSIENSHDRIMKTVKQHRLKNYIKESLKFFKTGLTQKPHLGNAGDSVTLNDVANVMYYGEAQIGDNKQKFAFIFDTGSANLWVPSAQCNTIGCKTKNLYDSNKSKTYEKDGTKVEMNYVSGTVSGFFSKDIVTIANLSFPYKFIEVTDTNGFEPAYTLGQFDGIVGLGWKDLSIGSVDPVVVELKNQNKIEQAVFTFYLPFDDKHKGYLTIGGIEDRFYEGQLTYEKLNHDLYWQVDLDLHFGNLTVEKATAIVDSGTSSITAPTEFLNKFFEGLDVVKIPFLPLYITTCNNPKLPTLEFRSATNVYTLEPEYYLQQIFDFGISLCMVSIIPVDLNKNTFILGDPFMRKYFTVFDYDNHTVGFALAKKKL

Plasmepsin II = Plasmepsin II (Plasmodium falciparum, UniProt P46925); assay: Inhibitory concentration against the plasmepsin-2 of Plasmodium falciparum; in short: as §1
Chain of Plasmepsin II (P46925 whole entry): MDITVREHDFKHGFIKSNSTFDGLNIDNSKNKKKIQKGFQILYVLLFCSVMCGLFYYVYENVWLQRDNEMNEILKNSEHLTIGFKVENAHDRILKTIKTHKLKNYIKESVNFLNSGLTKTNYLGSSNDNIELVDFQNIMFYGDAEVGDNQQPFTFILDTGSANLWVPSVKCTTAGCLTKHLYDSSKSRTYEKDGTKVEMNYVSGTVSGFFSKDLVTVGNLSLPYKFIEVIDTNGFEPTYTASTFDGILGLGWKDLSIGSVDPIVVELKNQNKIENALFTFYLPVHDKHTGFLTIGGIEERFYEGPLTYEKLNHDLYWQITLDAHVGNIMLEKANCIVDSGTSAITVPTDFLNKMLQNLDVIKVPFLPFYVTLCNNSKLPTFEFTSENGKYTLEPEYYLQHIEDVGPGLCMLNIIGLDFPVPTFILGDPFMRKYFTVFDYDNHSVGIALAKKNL

Plasmodium falciparum = assay: Percentage inhibition of parasite growth in human erythrocytes at 5 uM; format: functional
In short: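 Synchronous P. falciparum 3D7 early trophozoites at ~1% haematocrit and 1% parasitaemia, with [3H]hypoxanthine at 10 µCi/mL. Compound (1-5 µM final) or DMSO (max 1% v/v) was added. Cultures ran 30 h at 37 °C in gassed boxes to mature schizonts, then were harvested onto filters for β-counting. Uptake was expressed relative to DMSO controls; four independent experiments.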

Chain of Cathepsin D (P07339 65-162 limits assumed): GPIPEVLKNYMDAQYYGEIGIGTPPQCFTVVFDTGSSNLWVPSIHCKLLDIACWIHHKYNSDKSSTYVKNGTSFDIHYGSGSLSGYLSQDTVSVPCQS
Chain of Cathepsin D (P07339 169-412 limits assumed): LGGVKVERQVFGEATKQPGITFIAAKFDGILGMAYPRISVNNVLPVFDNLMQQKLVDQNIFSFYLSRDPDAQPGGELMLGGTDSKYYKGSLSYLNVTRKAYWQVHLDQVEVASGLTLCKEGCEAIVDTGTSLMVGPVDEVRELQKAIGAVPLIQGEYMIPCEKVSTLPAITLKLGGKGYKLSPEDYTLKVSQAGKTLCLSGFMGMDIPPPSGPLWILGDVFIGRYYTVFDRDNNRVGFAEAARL

Compound	Ki (Cathepsin D) [nM]	Ki (Plasmepsin I) [nM]	Ki (Plasmepsin II) [nM]	inhibition at 5 µM (Plasmodium falciparum) [%]
O=C(C[C@H](O)[C@H](COCc1ccc(-c2ccccc2)cc1)NC(=O)c1c(F)cc(F)cc1F)NC1CCCCC1	> 3600	188	214	
CC(C)C[C@H](NC(=O)[C@H](C)NC(=O)C[C@H](O)[C@H](COCc1ccc(-c2ccsc2)cc1)NC(=O)c1c(F)cc(F)cc1F)C(N)=O	1440	2.1	55	
CC(C)C[C@H](NC(=O)[C@H](C)NC(=O)C[C@H](O)[C@H](COCc1cccc(Br)c1)NC(=O)[C@@H](NC(=O)c1ccccn1)C(C)C)C(N)=O	32	1	5.7	55
CC(C)C[C@H](NC(=O)[C@H](C)NC(=O)C[C@H](O)[C@H](COCc1ccc(-c2ccc3c(c2)OCO3)cc1)NC(=O)c1c(F)cc(F)cc1F)C(N)=O	2700	3.3	19	
CC(C)C[C@H](NC(=O)[C@H](C)NC(=O)C[C@H](O)[C@H](COCc1ccc(-c2ccccc2)cc1)NC(=O)[C@@H](NC(=O)c1ccccn1)C(C)C)C(N)=O	2.5	0.3	0.9	70
CC(C)C[C@H](NC(=O)[C@H](C)NC(=O)C[C@H](O)[C@H](COCc1ccc(-c2ccccc2)cc1)NC(=O)c1c(F)cc(F)cc1F)C(N)=O	1730	5.9	48	
COc1cccc(CCNC(=O)C[C@H](O)[C@H](COCc2ccc(Br)cc2)NC(=O)c2c(F)cc(F)cc2F)c1				29
CCCCNC(=O)C[C@H](O)[C@H](COCc1ccc(-c2ccsc2)cc1)NC(=O)[C@@H](NC(=O)c1ccccn1)C(C)C	241	1	13	9
O=C(C[C@H](O)[C@H](COCc1ccc(-c2ccsc2)cc1)NC(=O)c1c(F)cc(F)cc1F)NC1CCCCC1	4940	278	260	
CC(C)C[C@H](NC(=O)[C@H](C)NC(=O)C[C@H](O)[C@H](COCc1cccc(-c2ccccc2)c1)NC(=O)[C@@H](NC(=O)c1ccccn1)C(C)C)C(N)=O	3.9	0.7	4.4	
O=C(C[C@H](O)[C@H](COCc1ccc(Br)cc1)NC(=O)c1c(F)cc(F)cc1F)NC1CCCCC1				0
CC(C)C[C@H](NC(=O)[C@H](C)NC(=O)C[C@H](O)[C@H](COCc1ccc(-c2ccsc2)cc1)NC(=O)[C@@H](NC(=O)c1ccccn1)C(C)C)C(N)=O	3.2	0.3	1.1	46
COc1cccc(CCNC(=O)C[C@H](O)[C@H](COCc2ccc(-c3ccsc3)cc2)NC(=O)c2c(F)cc(F)cc2F)c1	1880	221	693	
CCCCNC(=O)C[C@H](O)[C@H](COCc1ccc(-c2ccccc2)cc1)NC(=O)[C@@H](NC(=O)c1ccccn1)C(C)C	481	1.9	16	
CC(C)C[C@H](NC(=O)[C@H](C)NC(=O)C[C@H](O)[C@H](COCc1ccc(Br)cc1)NC(=O)c1c(F)cc(F)cc1F)C(N)=O				10
CC(C)C[C@H](NC(=O)[C@H](C)NC(=O)C[C@H](O)[C@H](COCc1cccc(-c2ccsc2)c1)NC(=O)[C@@H](NC(=O)c1ccccn1)C(C)C)C(N)=O	1.6	0.4	1.9	65
COc1cccc(CCNC(=O)C[C@H](O)[C@H](COCc2ccc(-c3ccccc3)cc2)NC(=O)c2c(F)cc(F)cc2F)c1	> 5900	116	308	
CCCCNC(=O)C[C@H](O)[C@H](COCc1ccc(-c2ccc3c(c2)OCO3)cc1)NC(=O)[C@@H](NC(=O)c1ccccn1)C(C)C	685	2.7	45	
CC(C)C[C@H](NC(=O)[C@H](C)NC(=O)C[C@H](O)[C@H](COCc1ccc(-c2ccc3c(c2)OCO3)cc1)NC(=O)[C@@H](NC(=O)c1ccccn1)C(C)C)C(N)=O	0.7	0.4	1.1	83
CC(C)C[C@H](NC(=O)[C@H](C)NC(=O)C[C@H](O)[C@H](COCc1ccc(Br)cc1)NC(=O)[C@@H](NC(=O)c1ccccn1)C(C)C)C(N)=O				51
